In ChEMBL document CHEMBL4725432, “Dethioacylation by Sirtuins 1-3: Considerations for Drug Design Using Mechanism-Based Sirtuin Inhibition” (ACS Med Chem Lett, 2020):
The source made the active and inactive calls. The calls are words filed in the database; no cut-off is given here. Residues, ends and D or L forms follow the SMILES beside them. *: point of attachment. AMC = Cc1cc(=O)oc2cc(N*)ccc12; Cbz = O=C(OCc1ccccc1)*; Propionyl = CCC(=O)*; Butyryl = CCCC(=O)*; NHiPr = CC(C)N*

What was measured:
[1] = biological target: T1, NAD-dependent protein deacetylase sirtuin-3, mitochondrial (Homo sapiens) (UniProt Q9NTG7); assay: Inhibition of human recombinant N-terminal GST-tagged SIRT3 (102 to 399 residues) deacetylation activity in presence of substrate and NAD+ at 15 uM after 60 mins measured by reversed-phase UPLC-MS analysis relative to control
T1 sequence (whole entry): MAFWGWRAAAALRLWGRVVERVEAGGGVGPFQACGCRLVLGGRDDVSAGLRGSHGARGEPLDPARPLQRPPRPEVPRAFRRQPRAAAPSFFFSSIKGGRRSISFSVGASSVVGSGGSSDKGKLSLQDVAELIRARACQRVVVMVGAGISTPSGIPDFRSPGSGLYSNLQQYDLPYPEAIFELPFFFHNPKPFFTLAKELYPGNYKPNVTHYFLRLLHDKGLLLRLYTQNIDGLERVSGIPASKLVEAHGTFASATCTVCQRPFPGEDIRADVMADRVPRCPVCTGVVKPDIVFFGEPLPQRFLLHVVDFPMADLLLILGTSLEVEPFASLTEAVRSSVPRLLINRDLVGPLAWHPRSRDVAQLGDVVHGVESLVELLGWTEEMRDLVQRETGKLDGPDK

[2] = biological target: T2, NAD-dependent protein deacetylase sirtuin-1 (Homo sapiens) (UniProt Q96EB6); assay: Inhibition of human recombinant N-terminal GST-tagged SIRT1 (193 to 741 residues) deacetylation activity in presence of substrate and NAD+ at 15 uM after 60 mins by reversed-phase UPLC-MS analysis relative to control
T2 sequence (whole entry): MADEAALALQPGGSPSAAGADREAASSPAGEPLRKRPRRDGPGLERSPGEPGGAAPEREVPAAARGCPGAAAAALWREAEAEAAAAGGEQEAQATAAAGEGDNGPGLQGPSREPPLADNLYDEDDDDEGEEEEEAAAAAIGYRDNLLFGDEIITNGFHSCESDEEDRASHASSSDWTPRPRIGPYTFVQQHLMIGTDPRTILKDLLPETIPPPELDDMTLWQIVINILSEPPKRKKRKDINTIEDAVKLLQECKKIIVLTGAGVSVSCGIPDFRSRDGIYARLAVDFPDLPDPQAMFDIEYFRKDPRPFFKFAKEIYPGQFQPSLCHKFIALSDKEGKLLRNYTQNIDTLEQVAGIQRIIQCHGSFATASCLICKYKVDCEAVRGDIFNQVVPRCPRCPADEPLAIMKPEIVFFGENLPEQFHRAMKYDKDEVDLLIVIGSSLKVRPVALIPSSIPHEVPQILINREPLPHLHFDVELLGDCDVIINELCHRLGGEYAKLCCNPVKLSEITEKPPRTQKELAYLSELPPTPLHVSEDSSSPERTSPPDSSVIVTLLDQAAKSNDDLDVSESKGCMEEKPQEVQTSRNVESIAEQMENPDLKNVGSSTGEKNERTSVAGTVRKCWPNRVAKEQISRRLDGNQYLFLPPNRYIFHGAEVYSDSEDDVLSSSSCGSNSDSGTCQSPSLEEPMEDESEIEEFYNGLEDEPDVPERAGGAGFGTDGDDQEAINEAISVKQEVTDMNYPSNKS

[3] = biological target: T3, NAD-dependent protein deacetylase sirtuin-1 (Homo sapiens, UniProt Q96EB6); assay: Inhibition of human recombinant SIRT1 expressed in Escherichia coli in presence of acyl peptide acetyl-H3K9 as substrate incubated for 5 mins by HPLC analysis
T3 sequence (Q96EB6 whole entry): T2 sequence (whole entry)

[4] = biological target: T2, NAD-dependent protein deacetylase sirtuin-1 (Homo sapiens); assay: Inhibition of human N-terminal GST-tagged SIRT1 (193 to 741 residues) expressed in Escherichia coli preincubated with NAD+ for 30 mins using Ac-Gln-Pro-Lys-Lys(Ac)-AMC (oxo-10) as substrate at 1 to 100 uM measured after 90 mins by fluorescence assay; conditions: dose microM 1-100, time 120.0 min
Outline: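 Recombinant SIRT1 (100 nM) preincubated 30 min with compound, either with or without NAD+ (500 μM), before the fluorogenic deacetylation read-out. Single-dose %-inhibition. Two independent experiments in duplicate, standard deviation.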

[5] = biological target: T3, NAD-dependent protein deacetylase sirtuin-1; assay: Inhibition of human recombinant N-terminal GST-tagged SIRT1 (193 to 741 residues) expressed in Escherichia coli using Ac-Gln-Pro-Lys-Lys(Ac)-AMC (oxo-10) as substrate by fluorescence assay
[6] = biological target: T1, NAD-dependent protein deacetylase sirtuin-3, mitochondrial (Homo sapiens); assay: Inhibition of human N-terminal GST-tagged SIRT3 (102 to 399 residues) expressed in Escherichia coli using Ac-Gln-Pro-Lys-Lys(but)-AMC (oxo-12) as substrate at 100 uM by fluorescence assay relative to control
[7] = biological target: T4, NAD-dependent protein deacetylase sirtuin-2 (Homo sapiens, UniProt Q8IXJ6); assay: Inhibition of human C-terminal His-tagged SIRT2 (50 to 356 residues) expressed in Escherichia coli using Ac-Gln-Pro-Lys-Lys(pro)-AMC (oxo-11) as substrate by fluorescence assay
T4 sequence (Q8IXJ6 whole entry): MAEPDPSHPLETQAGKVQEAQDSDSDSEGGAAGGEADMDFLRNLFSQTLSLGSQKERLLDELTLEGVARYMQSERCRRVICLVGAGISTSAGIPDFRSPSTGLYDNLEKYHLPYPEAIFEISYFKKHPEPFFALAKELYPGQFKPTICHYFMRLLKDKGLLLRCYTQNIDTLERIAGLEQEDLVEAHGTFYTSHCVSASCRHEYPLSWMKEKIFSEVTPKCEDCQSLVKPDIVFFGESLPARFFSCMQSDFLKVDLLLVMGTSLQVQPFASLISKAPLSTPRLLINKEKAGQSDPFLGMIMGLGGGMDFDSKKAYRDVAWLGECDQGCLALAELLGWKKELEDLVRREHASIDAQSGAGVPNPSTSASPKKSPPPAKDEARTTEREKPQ

[8] = biological target: T1, NAD-dependent protein deacetylase sirtuin-3, mitochondrial (Homo sapiens); assay: Inhibition of human recombinant SIRT3 expressed in Escherichia coli BL21 in presence of acyl peptide acetyl-H3K9 as substrate at 100 uM incubated for […] mins by HPLC analysis relative to control; conditions: time 5.0 min
[9] = biological target: T5, NAD-dependent protein deacetylase sirtuin-2 (Homo sapiens) (UniProt Q8IXJ6); assay: Inhibition of human recombinant SIRT2 expressed in Escherichia coli in presence of acyl peptide acetyl-H3K9 as substrate at 100 uM incubated for 5 mins by HPLC analysis relative to control
T5 sequence (whole entry): T4 sequence (Q8IXJ6 whole entry)

[10] = biological target: T2, NAD-dependent protein deacetylase sirtuin-1 (Homo sapiens); assay: Inhibition of SIRT1 in HEK293 cells assessed as increase in p53 acetylation co-treated with TSA at 25 uM for 6 hrs by western blot analysis; type: cell-based
Outline: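 HEK293 cells exposed 6 h to compound at 25 μM together with TSA (1 μM). Whole-cell lysates immunoblotted for Ac-p53 (K382) and total p53. Ratio Ac-p53/p53 normalized to DMSO control. Two independent experiments in duplicate, SEM.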

[11] = test system: HEK293; assay: Inhibition of deacetylation activity in HEK293 cell lysate incubated with substrate for 2 hrs at 50 uM measured after 90 mins by fluorescence assay; type: functional, subcellular; conditions: Homo sapiens
Outline: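 Fluorogenic thioacyl or acyl lysine-AMC substrates incubated with fresh HEK293 cell lysate (~65 μg). Deacylation measured by fluorescence. Two independent experiments in duplicate, standard deviation.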

[12] = biological target: T5, NAD-dependent protein deacetylase sirtuin-2 (Homo sapiens); assay: Inhibition of human recombinant C-terminal His-tagged SIRT2 (50 to 356 residues) deacetylation activity in presence of substrate and NAD+ incubated for 60 mins measured after 90 mins by fluorescence assay
Outline: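 Recombinant SIRT2 (100 nM or 250 nM) incubated with fluorogenic thioacyl or oxo lysine-AMC substrates plus NAD+. Deacylation read by fluorescence. Two independent experiments in duplicate, standard deviation.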

[13] = biological target: T2, NAD-dependent protein deacetylase sirtuin-1 (Homo sapiens); assay: Inhibition of human recombinant N-terminal GST-tagged SIRT1 (193 to 741 residues) deacetylation activity in presence of substrate and NAD+ at 15 uM after 15 mins by reversed-phase UPLC-MS analysis relative to control; set-up: scale not given: the % may be the effect or the level left
[14] = biological target: T5, NAD-dependent protein deacetylase sirtuin-2 (Homo sapiens); assay: Inhibition of human recombinant C-terminal His-tagged SIRT2 (50 to 356 residues) deacetylation activity in presence of substrate and NAD+ at 15 uM incubated 15 to 60 mins by reversed-phase UPLC-MS analysis; conditions: time min 15-60
[15] = biological target: T2, NAD-dependent protein deacetylase sirtuin-1 (Homo sapiens); assay: Inhibition of human recombinant N-terminal GST-tagged SIRT1 (193 to 741 residues) expressed in Escherichia coli using Ac-Gln-Pro-Lys-Lys(Ac)-AMC (oxo-10) as substrate at 100 uM by fluorescence assay relative to control
[16] = biological target: T5, NAD-dependent protein deacetylase sirtuin-2 (Homo sapiens); assay: Inhibition of human C-terminal His-tagged SIRT2 (50 to 356 residues) expressed in Escherichia coli using Ac-Gln-Pro-Lys-Lys(pro)-AMC (oxo-11) as substrate at 100 uM by fluorescence assay relative to control

SMILES	inhibition [1]	inhibition [4]	Activity [11]	inhibition [12]	further results
CC(=S)NCCCC[C@H](NC(=O)OCc1ccccc1)C(=O)Nc1ccccc1	inactive	inactive	–	–	inhibition [2]: inactive; IC50 [3]: 6.5 µM
CCCCNC(=S)NCCCC[C@H](NC(=O)OCc1ccccc1)C(=O)N[C@@H](Cc1c[nH]c2ccccc12)C(=O)NC(C)C	–	Active	–	–	IC50 [5]: 1.13 µM; inhibition [6]: 2%; IC50 [7]: 1.4 µM
CCCC(=S)NCCCC[C@H](NC(=O)OCc1ccccc1)C(=O)Nc1ccccc1	inactive	inactive	–	–	inhibition [2]: inactive; inhibition [8]: 23%; IC50 [3]: 12 µM; inhibition [9]: 88%
NC(=O)C1CCCc2c1[nH]c1ccc(Cl)cc21 (stereo not given)	–	inactive	–	–	inhibition [10]: Active
CCCC(=O)NCCCC[C@H](NC(=O)[C@H](CCCCN)NC(=O)[C@@H]1CCCN1C(=O)[C@H](CCC(N)=O)NC(C)=O)C(=O)Nc1ccc2c(C)cc(=O)oc2c1 (Ac-QPKK(Butyryl)-{AMC})	–	–	Active	Active	–
CCC(=O)NCCCC[C@H](NC(=O)[C@H](CCCCN)NC(=O)[C@@H]1CCCN1C(=O)[C@H](CCC(N)=O)NC(C)=O)C(=O)Nc1ccc2c(C)cc(=O)oc2c1 (Ac-QPKK(Propionyl)-{AMC})	–	–	Active	Active	–
CC(=O)NCCCC[C@H](NC(=O)[C@H](CCCCN)NC(=O)[C@@H]1CCCN1C(=O)[C@H](CCC(N)=O)NC(C)=O)C(=O)Nc1ccc2c(C)cc(=O)oc2c1 (Ac-QPKK(Ac)-{AMC})	–	–	Active	Active	–
CC(=O)NCCCC[C@H](NC(=O)OCc1ccccc1)C(=O)N[C@@H](Cc1c[nH]c2ccccc12)C(=O)NC(C)C (Cbz-Lys(Ac)-Trp-NHiPr)	54%	–	–	inactive	Activity [13]: > 80%; inhibition [14]: inactive
CC(C)NC(=O)[C@H](Cc1c[nH]c2ccccc12)NC(=O)[C@H](CCCCNC(=O)C(F)F)NC(=O)OCc1ccccc1	–	inactive	–	–	inhibition [15]: 29%; inhibition [6]: 9%; inhibition [16]: 17%
